Calls of active or inactive are those of the source. The calls are words filed in the database; no cut-off is given here.

Series [1] relates to Rattus norvegicus. Briefly: Hypoglycemic activity in 48-hrs fasted rat assessed as decrease in blood glucose level at 300 mg/kg, ip measured up to 4 hrs after drug administration. Also on record: dose 300 mg/kg. The format is functional, organism-based. The gist of the method:
(§1)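 Male rats of about 200 g were fasted 48 h. A zero-time tail-vein blood sample was taken on the morning of the test, then compound was given ip as a suspension in 0.9% saline or orally as a suspension in 0.5% tragacanth. Vehicle-only rats served as controls. Tail-vein blood was sampled at 1, 2 and 4 h for glucose.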

For series [2], the system named is Rattus norvegicus. Briefly: Hypoglycemic activity in 48-hrs fasted rat assessed as decrease in blood glucose level at 300 mg/kg, po measured up to 4 hrs after drug administration. The series is classed as functional, organism-based. Further details: dose 300 mg/kg. The gist of the method:
as §1

The subject of series [3] is Rattus norvegicus. Nature of the series: Hypoglycemic activity in 48-hrs fasted rat assessed as decrease in blood glucose level at 200 mg/kg, po after 1 hr. The series is classed as functional. The gist of the method:
as §1

Series [4] concerns Rattus norvegicus. Nature of the series: Hypoglycemic activity in 48-hrs fasted rat assessed as decrease in blood glucose level at 200 mg/kg, po after 4 hrs. The format is functional. The gist of the method:
as §1

The subject of series [5] is Rattus norvegicus. Briefly: Hypoglycemic activity in 48-hrs fasted rat assessed as decrease in blood glucose level at 200 mg/kg, po after 2 hrs. The format is functional. In a few lines:
as §1

Series [6] concerns Rattus norvegicus. Nature of the series: Toxicity in 48-hrs fasted rat assessed as mortality at 200 mg/kg, ip after 4 hrs. The format is organism-based. Further details: dose 200 mg/kg, route intraperitoneal. The following applies: in vivo. In a few lines: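 Male rats, about 200 g, fasted 48 h before dosing. Given ip as a suspension in 0.9% saline; vehicle-only group run as controls. Tail-vein blood taken at time zero and at 1, 2 and 4 h after dosing.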

The test system of series [7] is Rattus norvegicus. Nature of the series: Hypoglycemic activity in 48-hrs fasted rat assessed as decrease in blood glucose level at 200 mg/kg, ip after 1 hr. The series is classed as functional. Particulars: route intraperitoneal. In a few lines:
as §1

Series [8] has as its system Rattus norvegicus. Nature of the series: Hypoglycemic activity in 48-hrs fasted rat assessed as decrease in blood glucose level at 200 mg/kg, ip after 2 hrs. The format is functional. The following applies: route intraperitoneal. In a few lines:
as §1

As for `O=C(O)c1ncc2ccccc2c1S`, the result in series [1] and in series [2] was inactive.
On to `CCCCNC(=O)NS(=O)(=O)c1ccc(C)cc1` [TOLBUTAMIDE], for which the inhibition in vivo at 200 mg/kg in series [3] stood at 28%; in series [4] it was 48%; in series [5], 47%.
With `O=C(O)c1nc2ccccc2cc1S`, the result in series [1] and in series [2] was inactive.
As to `O=C(O)c1ncc(S)cc1S`, the outcome in series [1] and in series [2] was inactive.
`O=C(O)c1nccnc1S`: the outcome in series [1] and in series [2] was inactive.
For the compound `CCOC(=O)c1ncsc1S`, the outcome in series [1] and in series [2] was inactive.
For the compound `O=C(O)c1ccc(S)c(C(=O)O)n1`, the result in series [1] and in series [2] was inactive.
Consider `C[S+]([O-])c1cccnc1C(=O)O` (centres undefined), for which the outcome in series [1] and in series [2] was inactive.
`O=C(O)c1[nH]c2ccccc2c1S`: the Activity entry in series [6] is listed as “Toxic”. Moreover, the values for the inhibition in vivo at 200 mg/kg in series [7] and in series [8] were 45% and 51%, respectively.
As for `O=C(O)c1nc(C(=O)O)c(S)cc1S`, the result in series [1] and in series [2] was inactive.
Consider `CS(=O)(=O)c1cccnc1C(=O)O`, for which the result in series [1] and in series [2] was inactive.

As a reminder, the inhibition in vivo is the drop in the measured response relative to a control, in per cent.
